Laboratory results published in ChEMBL document CHEMBL1135577, “Synthesis and biological evaluation of structurally highly modified analogues of the antimitotic natural product curacin A” (J Med Chem, 2002).

Each molecule was assayed against Tubulin (Bos taurus) (assay: Inhibition of tubulin polymerization of purified bovine brain tubulin). Conditions: not given.

IC50 [nM]	SMILES
920	C=CCCC1=N[C@H](/C=C\CC/C=C/C=C(\C)CC[C@H](CC=C)OC)CS1
5400	C=CC[C@@H](CC/C(C)=C/C=C/CC/C=C\[C@@H]1CSC([C@@H]2C[C@@H]2C)=N1)OCC(F)(F)C(F)(F)C(F)(F)F
> 80000	C=CC[C@@H](CC/C(C)=C/C=C/CCCO)OC
> 50000	CC(C)=C/C=C/CC/C=C\[C@@H]1CSC([C@@H]2C[C@@H]2C)=N1
3300	C=CC[C@@H](CC/C(C)=C/C=C/CC/C=C\[C@H](CSC)NC(C)=O)OC
4600	CCC[C@@H](CC/C(C)=C/C=C/CCCCC1CSC([C@@H]2C[C@@H]2C)=N1)OC (stereo partly drawn)

SMILES	IC50 [nM]
C=CC[C@H](O)CC/C(C)=C/C=C/CC/C=C\C1CSC([C@@H]2C[C@@H]2C)=N1 (stereo partly drawn)	870
C=CC[C@@H](CC/C(C)=C/C=C/CC/C=C\[C@@H]1CSC([C@@H]2C[C@@H]2C)=N1)OCOC	640
CCC[C@@H](CC/C(C)=C/C=C/CC/C=C\[C@@H]1CSC([C@@H]2C[C@@H]2C)=N1)OC	1200
C=CC[C@@H](CC/C(C)=C/C=C/CC/C=C\[C@@H]1CSC([C@H]2C[C@H]2C)=N1)OC	2100

The molecules below were run on A2780 (assay: Tested for colchicine binding inhibition, using human ovarian cancer cell lines (at 5 uM )). Conditions: not given.
Format: functional
Outline: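 [3H]colchicine (5 μM) was incubated with 1 μM tubulin and agent (1-250 μM) or DMSO vehicle (5% v/v) at 30 °C for 15 min or 37 °C for 10 min, in 1 M monosodium glutamate, 0.1 M glucose-1-phosphate, 1 mM MgCl2, 1 mM GTP and 0.5 mg/mL BSA. Samples were filtered through DEAE-cellulose and counted by scintillation. Values are means (N = 9 over four concentrations) ± SD.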

SMILES	inhibition at 5 µM [%]
C=CCCC1=N[C@H](/C=C\CC/C=C/C=C(\C)CC[C@H](CC=C)OC)CS1	83
C=CC[C@H](O)CC/C(C)=C/C=C/CC/C=C\C1CSC([C@@H]2C[C@@H]2C)=N1 (stereo partly drawn)	82
C=CC[C@@H](CC/C(C)=C/C=C/CC/C=C\[C@@H]1CSC([C@@H]2C[C@@H]2C)=N1)OCOC	81
C=CC[C@@H](CC/C(C)=C/C=C/CC/C=C\[C@@H]1CSC([C@@H]2C[C@@H]2C)=N1)OCC(F)(F)C(F)(F)C(F)(F)F	12
C=CC[C@@H](CC/C(C)=C/C=C/CCCO)OC	0
CCC[C@@H](CC/C(C)=C/C=C/CC/C=C\[C@@H]1CSC([C@@H]2C[C@@H]2C)=N1)OC	85
C=CC[C@@H](CC/C(C)=C/C=C/CC/C=C\[C@H](CSC)NC(C)=O)OC	12
CCC[C@@H](CC/C(C)=C/C=C/CCCCC1CSC([C@@H]2C[C@@H]2C)=N1)OC (stereo partly drawn)	1
C=CC[C@@H](CC/C(C)=C/C=C/CC/C=C\[C@@H]1CSC([C@H]2C[C@H]2C)=N1)OC	48

Each molecule was assayed on MCF7 (assay: Tested for 50% growth inhibitory concentration by using MCF-7 cell lines.). Conditions: Homo sapiens.
Format: functional
Outline: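 Cultured human tumor cells were seeded at 500-2000 cells/well, allowed to attach for 48 h, then exposed continuously for 48 h to DMSO vehicle or agent at five concentrations (e.g., 50-0.08 μM, 10-0.016 μM or 1-0.0016 μM series), each in quadruplicate. A time-zero plate was included. Cell number was read by MTS/phenazine methanesulfonate at A490-A630. Values are means (N = 4 over 10 concentrations) ± SD.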

GI50 [nM]	SMILES
300	C=CCCC1=N[C@H](/C=C\CC/C=C/C=C(\C)CC[C@H](CC=C)OC)CS1
> 10000	C=CC[C@@H](CC/C(C)=C/C=C/CC/C=C\[C@@H]1CSC([C@@H]2C[C@@H]2C)=N1)OCC(F)(F)C(F)(F)C(F)(F)F
> 10000	C=CC[C@@H](CC/C(C)=C/C=C/CCCO)OC
5200	C=CC[C@@H](CC/C(C)=C/C=C/CC/C=C\[C@H](CSC)NC(C)=O)OC
3300	CCC[C@@H](CC/C(C)=C/C=C/CCCCC1CSC([C@@H]2C[C@@H]2C)=N1)OC (stereo partly drawn)

SMILES	GI50 [nM]
C=CC[C@H](O)CC/C(C)=C/C=C/CC/C=C\C1CSC([C@@H]2C[C@@H]2C)=N1 (stereo partly drawn)	450
C=CC[C@@H](CC/C(C)=C/C=C/CC/C=C\[C@@H]1CSC([C@@H]2C[C@@H]2C)=N1)OCOC	220
CCC[C@@H](CC/C(C)=C/C=C/CC/C=C\[C@@H]1CSC([C@@H]2C[C@@H]2C)=N1)OC	50
C=CC[C@@H](CC/C(C)=C/C=C/CC/C=C\[C@@H]1CSC([C@H]2C[C@H]2C)=N1)OC	360
